Source: ChEMBL document CHEMBL1123394, “Systematic synthesis and biological evaluation of alpha- and beta-D-xylofuranosyl nucleosides of the five naturally occurring bases in nucleic acids and related analogues” (J Med Chem, 1986)
Converted amounts (≈) assume the structure as drawn.

Experiments:
Type in all cases: functional
[1] = test system: HeLa; assay: Antiviral activity was measured against Coxsackie virus B4 in HeLa cells.; details: Homo sapiens
How it was run: (§1)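 Inhibition of virus-induced cytopathogenicity in cell culture. Compounds were dissolved in growth medium at 100, 10 or 1 μg/mL or less.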

[2] = test system: HeLa; assay: Antiviral activity was measured against Polio virus-1 in HeLa cells.; details: Homo sapiens; how it was run: as §1
[3] = test system: HeLa; assay: Antiviral activity was measured against Vesicular stomatitis virus in HeLa cells.; details: Homo sapiens; how it was run: as §1
[4] = test system: HeLa; assay: Concentration required for microscopically detectable alteration of the normal cell morphology in HeLa cells.; details: Homo sapiens
How it was run: (§2)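 Host-cell morphology inspected microscopically for detectable alteration, with compounds in growth medium at up to 200 or 400 μg/mL.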

[5] = Antiviral activity was measured against Vesicular stomatitis virus in rabbit kidney cells.; details: Oryctolagus cuniculus; how it was run: as §1
[6] = Concentration required for microscopically detectable alteration of the normal cell morphology in PRK cells.; details: Oryctolagus cuniculus; how it was run: as §2
[7] = Antiviral activity was measured against Herpes simplex virus (HSV-1 KOS) in rabbit kidney cells.; details: Oryctolagus cuniculus; how it was run: as §1
[8] = Antiviral activity was measured against Herpes simplex virus (HSV-2 G) in rabbit kidney cells.; details: Oryctolagus cuniculus
How it was run: (§3)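 Inhibition of virus-induced cytopathogenicity scored in cell culture monolayers. Test compounds dissolved in growth medium at 100, 10, or 1 μg/mL or less.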

[9] = Antiviral activity was measured against Vaccinia virus in rabbit kidney cells.; details: Oryctolagus cuniculus; how it was run: as §1
[10] = test system: Vero; assay: Antiviral activity was measured against Coxsackie virus B4 in african green monkey kidney (Vero B) cells.; details: Chlorocebus sabaeus; how it was run: as §3
[11] = test system: Vero; assay: Antiviral activity was measured against Parainfluenza virus-3 in african green monkey kidney (Vero B) cells.; details: Chlorocebus sabaeus; how it was run: as §3
[12] = test system: Vero; assay: Antiviral activity was measured against Reo virus-1 in african green monkey kidney (Vero B) cells.; details: Chlorocebus sabaeus; how it was run: as §3
[13] = test system: Vero; assay: Antiviral activity was measured against forest virus in african green monkey kidney (Vero B) cells.; details: Chlorocebus sabaeus; how it was run: as §3
[14] = test system: Vero; assay: Antiviral activity was measured against Sindbis virus in african green monkey kidney (Vero B) cells.; details: Chlorocebus sabaeus; how it was run: as §3
[15] = test system: WI-38; assay: Concentration required for microscopically detectable alteration of the normal cell morphology in Wi-38 cells.; details: Homo sapiens; how it was run: as §2
[16] = test system: WI-38; assay: Antiviral activity was measured against Rhino virus-1A in human diploid (WI-38) cells.; how it was run: as §3
[17] = test system: WI-38; assay: Antiviral activity was measured against Rhino virus-9 in human diploid (WI-38) cells.; how it was run: as §3
[18] = test system: Vero; assay: Concentration required for microscopically detectable alteration of the normal cell morphology in Vero B cells.; details: Chlorocebus sabaeus; how it was run: as §2
[19] = Concentration required to reduce DNA synthesis in primary rabbit kidney cells using [3H-Methyl]-dThd incorporation; details: Oryctolagus cuniculus, read-out: ID50 (the source's name)
How it was run: (§4)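 Primary rabbit kidney cells with compounds in growth medium at 100, 10, or 1 μg/mL or less. Cell number and incorporation of [3H-methyl]dThd (DNA), [3H-5]Urd (RNA) or [3H2-4,5]leucine (protein) measured. ID50 taken as the dose giving 50% reduction in cell number or in DNA, RNA or protein synthesis.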

[20] = Concentration required to reduce RNA synthesis in primary rabbit kidney cells using [3H-5]-Urd incorporation; details: Oryctolagus cuniculus, read-out: ID50 (the source's name); how it was run: as §4
[21] = Concentration required to reduce protein synthesis in primary rabbit kidney cells usingi [3H2-4,5]leucine incorporation; details: Oryctolagus cuniculus, read-out: ID50 (the source's name); how it was run: as §4
[22] = Number of living cells on the proliferation of mouse myeloma cells SP2 was measured at concentration 100 ug/mL at 0h.
How it was run: (§5)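 Mouse myeloma SP2 cells seeded at 123 × 10^3 cells and exposed to compound at 1, 10 or 100 μg/mL in growth medium. Living cells counted at 0, 48 and 96 h alongside untreated controls.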

[23] = Number of living cells on the proliferation of mouse myeloma cells SP2 was measured at concentration 100 ug/mL at 48 hr.; how it was run: as §5
[24] = Number of living cells on the proliferation of mouse myeloma cells SP2 was measured at concentration 100 ug/mL at 96 h.; how it was run: as §5
[25] = Number of living cells on the proliferation of mouse myeloma cells SP2 was measured at concentration 10 ug/mL at 48 hr.; how it was run: as §5
[26] = Number of living cells on the proliferation of mouse myeloma cells SP2 was measured at concentration 10 ug/mL at 96 h.; how it was run: as §5
[27] = Number of living cells on the proliferation of mouse myeloma cells SP2 was measured at concentration 1 ug/mL at 48 hr.; how it was run: as §5
[28] = Number of living cells on the proliferation of mouse myeloma cells SP2 was measured at concentration 1 ug/mL at 96 h.; how it was run: as §5
[29] = Number of living cells on the proliferation of mouse myeloma cells SP2 was measured at concentration 1 ug/mL at 0h.; how it was run: as §5
[30] = Dose required to reduce primary rabbit kidney cell growth; details: Oryctolagus cuniculus, read-out: ID50 (the source's name); how it was run: as §4
[31] = test system: HeLa; assay: Antiviral activity was measured against vesicular stomatitis virus in HeLa cells.; details: Homo sapiens; how it was run: as §1
[32] = Antiviral activity was measured against vesicular stomatitis virus in rabbit kidney cells.; details: Oryctolagus cuniculus; how it was run: as §1
[33] = Antiviral activity was measured against vaccinia virus in rabbit kidney cells.; details: Oryctolagus cuniculus; how it was run: as §1
[34] = test system: HeLa; assay: Antiviral activity was measured against polio virus-1 in HeLa cells.; details: Homo sapiens; how it was run: as §1

Molecule `NC(=O)c1ncn([C@@H]2O[C@H](CO)[C@@H](O)[C@H]2O)n1` [RIBAVIRIN] has an MCC [1] of 70 µg/mL, an MCC [2] of 70 µg/mL and an MCC [3] of 20 µg/mL. For the same molecule, the MCC [4] was ≥ 400 µg/mL, the MCC [5] was 100 µg/mL and the MCC [6] was > 400 µg/mL. The MCC [7] was > 400 µg/mL, the MCC [8] was > 400 µg/mL and the MCC [9] was 7 µg/mL. For the same molecule, the MCC [10] was 70 µg/mL, the MCC [11] was 20 µg/mL and the MCC [12] was 7 µg/mL. For the same molecule, the MCC [13] was 70 µg/mL, the MCC [14] was 70 µg/mL and the MCC [15] was > 400 µg/mL. For the same molecule, the MCC [16] was 150 µg/mL, the MCC [17] was 70 µg/mL and the MCC [18] was ≥ 400 µg/mL.
In the case of `Nc1ncnc2c1ncn2[C@@H]1O[C@H](CO)[C@H](O)[C@H]1O`, the MCC [1] is reported as > 40 µg/mL, the MCC [4] is reported as 100 µg/mL and the MCC [6] is reported as > 100 µg/mL. For the same molecule, the MCC [7] was > 40 µg/mL, the MCC [8] was > 40 µg/mL and the IC50 [19] was 17 mg/L (≈ 63.6 µM). The IC50 [20] was 46 mg/L (≈ 172 µM), the IC50 [21] was 37 mg/L (≈ 138 µM) and the “No. of living cells” value [22] was 0.123. The “No. of living cells” value [23] was 0.008, the “No. of living cells” value [24] was 0 and the “No. of living cells” value [25] was 0.048. For the same molecule, the “No. of living cells” value [26] was 0.4, the “No. of living cells” value [27] was 0.864 and the “No. of living cells” value [28] was 1.368. For the same molecule, the MCC [10] was > 40 µg/mL, the MCC [11] was > 40 µg/mL and the MCC [12] was > 40 µg/mL. The MCC [13] was > 40 µg/mL, the MCC [14] was > 40 µg/mL and the MCC [15] was 200 µg/mL. The MCC [16] was 20 µg/mL, the MCC [17] was 20 µg/mL and the MCC [18] was > 100 µg/mL. The “No. of living cells” value [29] was 0.123 and the IC50 [30] was 23 mg/L (≈ 86.1 µM).
For `Nc1ncnc2c1ccn2[C@@H]1O[C@H](CO)[C@@H](O)[C@H]1O` [TUBERCIDIN], the MCC [1] was 0.2 µg/mL, the MCC [31] was 0.07 µg/mL and the MCC [4] was ≥ 1 µg/mL. For the same molecule, the MCC [32] was 0.07 µg/mL, the MCC [33] was > 0.1 µg/mL and the MCC [6] was ≥ 0.4 µg/mL. For the same molecule, the MCC [7] was > 0.1 µg/mL, the MCC [8] was > 0.1 µg/mL and the MCC [10] was > 0.1 µg/mL. For the same molecule, the MCC [11] was 0.2 µg/mL, the MCC [12] was 0.1 µg/mL and the MCC [13] was > 0.4 µg/mL. For the same molecule, the MCC [14] was > 0.1 µg/mL, the MCC [15] was 0.4 µg/mL and the MCC [16] was 0.01 µg/mL. The MCC [17] was 0.007 µg/mL, the MCC [18] was ≥ 0.4 µg/mL and the MCC [34] was 0.2 µg/mL.
